This is an account of results in ChEMBL document CHEMBL4825692, “Benzofuranyl-2-imidazoles as imidazoline I2 receptor ligands for Alzheimer's disease” (Eur J Med Chem, 2021).

Data set [1] can be described thus: Permeability of compound by PAMPA-BBB assay. It counts as ADME.
Data set [2] can be described thus: Solubility of the compound in 99 % PBS buffer solution. It counts as physicochemical.
A short description of data set [3]: Solubility of compound at pH 1.13. It counts as physicochemical. The note with it: buffer. An outline of the steps: (§1)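 Solubility was measured at pH 1.13, 4.61 and 6.97, simulating gastric and intestinal fluids, and classed by European Pharmacopoeia terms.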
A short description of data set [4]: Solubility of compound at pH 4.61. It counts as physicochemical. The note with it: buffer. An outline of the steps: as §1
Data set [5] can be described thus: Microsomal stability in human liver microsomes assessed as parent compound remaining after 60 mins. It counts as ADME, Microsome. Conditions: read-out: Stabilty. An outline of the steps: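 Human and mouse microsomes, incubation for 60 min, with percentage of parent compound remaining reported.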
The target of another data set is T1, Cytochrome P450 1A2 (Homo sapiens, UniProt P05177).
T1 sequence (P05177 whole entry): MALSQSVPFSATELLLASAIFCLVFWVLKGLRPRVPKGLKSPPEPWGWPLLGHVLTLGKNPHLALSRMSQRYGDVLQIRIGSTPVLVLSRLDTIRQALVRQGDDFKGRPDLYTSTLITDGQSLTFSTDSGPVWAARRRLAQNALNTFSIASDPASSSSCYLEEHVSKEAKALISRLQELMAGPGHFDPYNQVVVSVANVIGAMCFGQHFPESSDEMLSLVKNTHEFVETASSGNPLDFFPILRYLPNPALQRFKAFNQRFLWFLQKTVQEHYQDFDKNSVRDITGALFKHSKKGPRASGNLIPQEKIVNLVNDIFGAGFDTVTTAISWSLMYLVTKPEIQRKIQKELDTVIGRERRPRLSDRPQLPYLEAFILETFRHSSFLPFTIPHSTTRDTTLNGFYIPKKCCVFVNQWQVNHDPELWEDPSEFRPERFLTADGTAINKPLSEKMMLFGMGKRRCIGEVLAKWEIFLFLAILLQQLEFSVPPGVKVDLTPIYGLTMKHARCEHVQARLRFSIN
As to the kind of experiment: Inhibition of CYP1A2 (unknown origin) at 10 uM. It counts as ADME. The procedure, abridged: (§2)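 Recombinant human CYP1A2, CYP2C9, CYP2C19, CYP2D6 and CYP3A4 (7-BFC or DBF as probe) were tested with probe substances and fluorescent detection, with test compound at 10 μM.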

The next data set has as its target Cytochrome P450 2D6 (Homo sapiens, UniProt P10635). As to the kind of experiment: Inhibition of CYP2D6 (unknown origin) at 10 uM. It counts as ADME. An outline of the steps:
as §2

Another data set concerns the target Cytochrome P450 3A4 (Homo sapiens, UniProt P08684). As to the kind of experiment: Inhibition of CYP3A4 (unknown origin) using as 7-BFC as substrate at 10 uM. It counts as ADME. The procedure, abridged:
as §2

Data set [6] is described as follows: Plasma protein binding in mouse assessed as unbound fraction. It counts as ADME, cell-free.
For another data set, the system named is HCT-116. As to the kind of experiment: Cytotoxicity against human HCT-116 cells at 100 uM by real time IncuCyte proliferation assay. It counts as cell-based. The note with it: hct-116, 100 µM. The procedure, abridged: (§3)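 Adherent lines (LN-229, Capan-1, HCT-116, NCI-H460) seeded at 500–1500 cells/well and treated after overnight attachment. Suspension lines (HL-60, K-562, Z-138, DND-41) seeded at 2500–5500 cells/well directly with compound. Highest concentration 100 μM; proliferation tracked by real-time IncuCyte imaging over 72 h at 37 °C.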

A further data set relates to NCI-H460. In words: Cytotoxicity against human NCI-H460 cells at 100 uM by real time IncuCyte proliferation assay. It counts as cell-based. Conditions: nci-h460, 100 µM. The procedure, abridged: as §3
The next data set concerns Z-138. In words: Cytotoxicity against human Z138 cells at 100 uM by real time IncuCyte proliferation assay. The note with it: z-138, 100 µM. It counts as cell-based. An outline of the steps:
as §3

A short description of data set [7]: AUC (0 to infinity) in CD-1 mouse at 10 mg/kg, po measured after 24 hrs by HPLC/UV-VS analysis. The arrangement: route oral, time 24 hrs, dose 10 mg/kg. It counts as ADME, organism-based. Conditions: in vivo. The procedure, abridged:
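Male CD1 mice; plasma concentration of drug at 15 min to 24 h after a single oral 10 mg/kg dose, measured by HPLC with UV at 290 nm (calibration 0,025-5 μg/mL, peak area ratio). Non-compartmental analysis of mean concentration–time curves: AUC by trapezoidal rule, Cmax read directly from the mean curve.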

Data set [8] can be described thus: Tmax in CD-1 mouse at 10 mg/kg, po measured after 24 hrs by HPLC/UV-VS analysis. It counts as ADME, organism-based. The note with it: in vivo. The procedure, abridged:
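Male CD1 mice (40–50 g, n = 3–4 per group) received a single 10 mg/kg dose. Plasma was taken at 15, 30, 45 and 60 min and 2, 3, 4, 5, 8 and 24 h. Drug was measured by HPLC-UV at 290 nm against a calibration of 0,025-5 μg/mL. Non-compartmental analysis used the mean curve: t1/2β = ln2/β from least-squares terminal slope; Tmax read directly.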

In data set [9] the test system is Mus musculus. In words: Neuroprotection in naive mouse assessed as reduction in hippocampal FADD protein level at 50 mg/kg, ip by Western blot analysis relative to control. It counts as functional. The arrangement: scale not given: the % may be the effect or the level left. An outline of the steps: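 Adult naive CD-1 mice received one i.p. dose (n = 7) or saline vehicle (2 ml/kg, n = 6) and were killed 1 h later. Hippocampal protein (40 µg) was run on 10% SDS-PAGE, blotted to nitrocellulose and probed with anti-FADD, then ECL. Band IOD densitometry was expressed as % of same-gel vehicle controls, averaged over 2–4 gels per sample.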

The subject of data set [10] is Mus musculus. As to the kind of experiment: Antialzheimer activity in 5xFAD transgenic Alzheimer disease mouse model assessed as decrease in iNOS expression at 1 mg/kg/day by Western blot analysis.
The test system of data set [11] is Mus musculus. As to the kind of experiment: Antialzheimer activity in 5xFAD transgenic Alzheimer disease mouse model assessed as increase in SOD1 expression at 1 mg/kg/day by Western blot analysis.
Data set [12] concerns Mus musculus. In words: Antialzheimer activity in 5xFAD transgenic Alzheimer disease mouse model assessed as decrease in heme oxygenase 1 expression at 1 mg/kg/day by Western blot analysis.
Data set [13] in a line: Displacement of [3H]2-BFI from imidazoline I2 receptor in post-mortem human brain frontal cortex membrane one site model measured after 45 mins by liquid scintillation counting spectrometry.
For the next data set, the species on record is Rattus norvegicus. As to the kind of experiment: Displacement of [3H]idazoxan from imidazoline I2 receptor in rat brain cerebral cortex membrane assessed as occupancy at high affinity site measured after 30 mins by liquid scintillation counting spectrometry.

The source made the active and inactive calls. The rule behind the calls is not given here.

Cytochrome P450 2D6, sequence (P10635 whole entry): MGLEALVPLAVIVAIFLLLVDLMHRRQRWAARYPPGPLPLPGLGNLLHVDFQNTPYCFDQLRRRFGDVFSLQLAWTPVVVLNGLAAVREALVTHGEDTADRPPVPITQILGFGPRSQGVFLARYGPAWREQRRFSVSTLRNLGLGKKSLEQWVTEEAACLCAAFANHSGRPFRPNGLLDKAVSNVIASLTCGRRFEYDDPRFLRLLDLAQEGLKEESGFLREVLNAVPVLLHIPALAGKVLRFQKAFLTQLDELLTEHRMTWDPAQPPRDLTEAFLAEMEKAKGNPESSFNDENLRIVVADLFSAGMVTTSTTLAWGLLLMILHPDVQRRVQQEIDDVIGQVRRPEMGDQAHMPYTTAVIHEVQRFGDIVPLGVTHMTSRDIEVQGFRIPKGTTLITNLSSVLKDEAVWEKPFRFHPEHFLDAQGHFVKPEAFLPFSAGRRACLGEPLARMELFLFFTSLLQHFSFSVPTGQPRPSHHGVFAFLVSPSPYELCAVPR
Cytochrome P450 3A4, sequence (P08684 whole entry): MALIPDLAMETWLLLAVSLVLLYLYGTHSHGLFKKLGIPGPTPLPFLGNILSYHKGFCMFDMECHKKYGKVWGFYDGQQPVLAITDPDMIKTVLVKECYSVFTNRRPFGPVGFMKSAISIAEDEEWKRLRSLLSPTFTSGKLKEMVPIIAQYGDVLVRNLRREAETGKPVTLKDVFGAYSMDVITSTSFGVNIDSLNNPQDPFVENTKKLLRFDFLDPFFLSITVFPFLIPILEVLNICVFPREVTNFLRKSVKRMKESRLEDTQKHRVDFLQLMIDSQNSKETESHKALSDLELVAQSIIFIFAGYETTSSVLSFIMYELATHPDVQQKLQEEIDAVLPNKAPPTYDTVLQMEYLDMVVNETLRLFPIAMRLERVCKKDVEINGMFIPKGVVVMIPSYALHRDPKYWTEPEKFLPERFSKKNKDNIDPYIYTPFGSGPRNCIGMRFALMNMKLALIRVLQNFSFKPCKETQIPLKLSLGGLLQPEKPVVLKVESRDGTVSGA

Consider `Cl.c1ccc2oc(-c3ncc[nH]3)cc2c1`, for which the Papp in data set [1] was 136 nm/s. Further, the solubility in data set [2] was 52.5 µM; in [3], “Soluble”; in [4], “Soluble”. Moreover, the remaining at 1 h in data set [5] stood at 58%. For the same compound, the “inhibition (INH)” value against Cytochrome P450 1A2, against Cytochrome P450 2D6 and against Cytochrome P450 3A4 was “Not Active” throughout. For the same compound, in data set [6], the fraction unbound amounted to 0.16. In addition, the Activity result with HCT-116 is “Non-Toxic”; with NCI-H460, “Non-Toxic”; in the data set with Z-138, “Non-Toxic”; with Mus musculus [9], 34%; in the data set filed under Rattus norvegicus, 79%. Further, in data set [7], the AUC(0-inf) is 2.6 µg·h/mL. For the same compound, in [8], the Tmax came to 2 h. Also, the result with Mus musculus [10], with Mus musculus [11] and in the data set on Mus musculus [12] was Active. For the same compound, the pKi in [13] was 6.67.
